According to PMC2664401 (Pharmaceutical research, 2008):
“And” between values parts separate entries of the source, which are not always exact repeats. Equal entries are not always repeated. “Also recorded” adds a separate entry of the source.

How the values were obtained:
[1] = tested on: B^o,+; details: a substrate of B^o,+; cited from earlier work
[2] = cited from earlier work
[3] = Aqueous solubility, shake flask method in water; assay type: physicochemical; details: for solubility at 24 h: water, 25 °C, thermodynamic from solid
In short: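 Excess solid test compound was added to 0.5 mL water pre-equilibrated at 25 °C and shaken in a water bath at 25 ± 0.5 °C and 75 rpm for 24 h. Aliquots were centrifuged, and the supernatant was filtered and assayed for drug content. Analysis was by HPLC on a C18 column with 15 mM phosphate (pH 2.5)/1% acetonitrile and fluorescence detection (ex 270, em 380). Runs were in duplicate.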

[4] = Stability in ocular tissue homogenates: iris-ciliary body; assay type: in vitro ADME; details: rabbit, iris-ciliary body homogenate supernatant, pH 7.4
[5] = Stability in ocular tissue homogenates: cornea; assay type: in vitro ADME; details: rabbit, corneal homogenate supernatant, pH 7.4
[6] = Stability in vitreous humor; assay type: in vitro ADME, rabbit; details: for Apparent first order rate constant (k*): Vitreous Humor used as such, 37 °C, overall observed degradation; for half-life at 10 μg/mL: rabbit, vitreous humor (used as such)
[7] = biological target: T1, amino acid transporter B^0,+ (Oryctolagus cuniculus, UniProt G1T8K9); assay: Transcorneal transport mechanism studies; assay type: in vitro ADME, rabbit; details: for Substrate of the corneal amino acid transporter B^0,+: concluded from rabbit corneal permeability with and without inhibitors
T1 sequence (G1T8K9 1-637): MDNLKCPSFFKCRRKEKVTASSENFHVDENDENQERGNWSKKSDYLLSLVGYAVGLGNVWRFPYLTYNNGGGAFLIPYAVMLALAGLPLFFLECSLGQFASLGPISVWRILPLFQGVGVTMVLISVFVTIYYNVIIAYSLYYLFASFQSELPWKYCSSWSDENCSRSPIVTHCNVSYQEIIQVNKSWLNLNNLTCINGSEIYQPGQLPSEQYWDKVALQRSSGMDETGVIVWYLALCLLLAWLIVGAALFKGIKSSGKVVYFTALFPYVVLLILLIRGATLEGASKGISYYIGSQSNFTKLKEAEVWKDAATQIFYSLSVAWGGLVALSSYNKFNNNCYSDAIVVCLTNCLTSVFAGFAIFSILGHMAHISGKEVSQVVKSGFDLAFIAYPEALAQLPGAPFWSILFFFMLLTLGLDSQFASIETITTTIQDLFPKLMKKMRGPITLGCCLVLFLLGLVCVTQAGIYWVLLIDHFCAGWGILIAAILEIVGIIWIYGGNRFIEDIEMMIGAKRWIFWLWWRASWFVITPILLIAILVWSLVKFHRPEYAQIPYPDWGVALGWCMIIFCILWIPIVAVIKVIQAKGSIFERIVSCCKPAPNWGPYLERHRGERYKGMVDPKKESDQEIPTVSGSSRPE

[8] = Hydrolysis in DPBS transport media; assay type: physicochemical; details: pH 7.4
[9] = Solution; assay type: physicochemical
[10] = Stability in ocular tissue homogenates: retina/choroid; assay type: in vitro ADME; details: rabbit, retina/choroid homogenate supernatant, pH 7.4
[11] = tested on: amino acid transporter B^0,+; details: xenopus laevis oocytes; cited from earlier work

| SMILES | solubility at 24 h [3] | half-life at 10 μg/mL [4] | half-life at 10 μg/mL [5] | Apparent first order rate constant (k*) [6] | half-life at 10 μg/mL [6] | Substrate of the corneal amino acid transporter B^0,+ [7] | half-life at 10 μg/mL [10] | further results |
| --- | --- | --- | --- | --- | --- | --- | --- | --- |
| Nc1nc2c(ncn2COCCOC(=O)C(N)Cc2ccccc2)c(=O)[nH]1 (stereo not shown) [phenylalanine-ACV] | – | – | – | – | – | – | – | Transport of [^3H]-L-Arginine in the presence of prodrug [1]: decreased transport |
| Nc1nc2c(ncn2COCCO)c(=O)[nH]1 [ACV, acyclovir, reference compound] | 1200 µg/mL and 5300 µM | – | – | – | – | – | – | saturation solubility in water [2]: 1200 µg/mL |
| Cl.Nc1nc2c(ncn2COCCOC(=O)[C@@H](N)CC(=O)O)c(=O)[nH]1 [L-Asp-ACV, (S)-3-amino-4-(2-((2-amino-6-oxo-1H-purin-9(6H)-yl)methoxy)ethoxy)-4-oxobutanoic acid-HCl] | 3840 µg/mL and 10200 µM | 2.23 ± 0.085 h | 4.83 ± 0.203 h | 4.2 ± 0.1 ×10^3, min^−1 | 2.76 ± 0.065 h | is a substrate | 0.86 ± 0.0267 h | Effect of glutamic acid on transcorneal transport ([7]; L-Glutamic acid 1 mM, pH 5): not inhibited; also recorded: failed to inhibit; Transcorneal permeability in the presence of BCH ([7]; male, New Zealand albino, rabbit, 3 h): 2.66±0.21 × 10^−6 cm.s^−1; half-life ([8]; buffer): 5.1 ± 0.1 h; half-life at 50 μg/mL ([9]; borate buffer, pH 9): 5.6 ± 0.2 h; half-life at 50 μg/mL ([9]; hydrochloride buffer, pH 1.2): 627 ± 31 h; half-life at 50 μg/mL ([9]; phosphate buffer, pH 7): 32 ± 0.4 h; half-life at 50 μg/mL ([9]; phthalate buffer, pH 3): 371 ± 16 h; half-life at 50 μg/mL ([9]; phthalate buffer, pH 5): 262 ± 4 h |
| Cl.Nc1nc2c(ncn2COCCOC(=O)[C@H](N)CC(=O)O)c(=O)[nH]1 [D-Asp-ACV, (R)-3-amino-4-(2-((2-amino-6-oxo-1H-purin-9(6H)-yl)methoxy)ethoxy)-4-oxobutanoic acid-HCl] | 3850 µg/mL and 10200 µM | 2.32 ± 0.168 h | 3.73 ± 0.21 h | 5 ± 0.5 ×10^3, min^−1 | 2.34 ± 0.252 h | not a substrate | 20 ± 1.47 h | half-life ([8]; DPBS): 5.6 ± 0.2 h; Solubility, fold higher than that of ACV ([3]; relative to ACV): about 2 fold |
| Nc1nc2c(ncn2COCCOC(=O)C[C@H](N)C(=O)O)c(=O)[nH]1 [acyclovir-L-aspartate β-ester] | – | – | – | – | – | – | – | Transport by the amino acid transporter B^0,+ [11]: is transported |
